Values after ≈ are worked out from the molar mass of the structure shown. Active and inactive are the calls of the source. The rule behind the calls is not given here.
Legend:
Staphylococcus aureus [1] = assay: Potentiation of neomycin-induced antibacterial activity against Staphylococcus aureus ATCC 25923 assessed as reduction in […] MIC incubated for 20 hrs by serial dilution broth microplate method; assay type: functional, organism-based
[2] = target: T1, Methicillin resistance mecR1 protein (Staphylococcus aureus) (UniProt P0A0B1); assay: Inhibition of MecR1 in methicillin-resistant Staphylococcus aureus HEMSA assessed as reduction in ampicillin and sulbactam MIC at 0.0078 mM incubated for 20 hrs by serial dilution broth microplate method
T1 sequence (whole entry): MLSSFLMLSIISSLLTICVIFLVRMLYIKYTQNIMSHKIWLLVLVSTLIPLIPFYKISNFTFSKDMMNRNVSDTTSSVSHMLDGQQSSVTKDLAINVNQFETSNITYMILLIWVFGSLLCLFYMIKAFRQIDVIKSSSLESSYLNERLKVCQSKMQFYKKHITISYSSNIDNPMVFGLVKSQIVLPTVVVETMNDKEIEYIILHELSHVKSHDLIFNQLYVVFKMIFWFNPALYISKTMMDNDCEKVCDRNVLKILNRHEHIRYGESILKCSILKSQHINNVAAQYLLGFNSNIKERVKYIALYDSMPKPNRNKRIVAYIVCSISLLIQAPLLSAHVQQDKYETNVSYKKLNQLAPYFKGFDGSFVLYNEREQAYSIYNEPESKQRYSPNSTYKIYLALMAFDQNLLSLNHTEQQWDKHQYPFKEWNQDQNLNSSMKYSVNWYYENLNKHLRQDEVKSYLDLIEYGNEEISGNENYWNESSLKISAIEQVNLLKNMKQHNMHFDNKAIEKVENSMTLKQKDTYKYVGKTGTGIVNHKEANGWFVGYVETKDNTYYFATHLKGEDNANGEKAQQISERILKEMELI
In short: (§1)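 Chemosensitization in MRSA HEMSA 5 measured by CLSI broth microdilution in Mueller-Hinton broth. Serial two-fold dilutions of antibiotic (oxacillin, cloxacillin, ampicillin/sulbactam 2:1, ciprofloxacin or neomycin) combined with compound at fixed concentration not exceeding ¼ of its own MIC. Inoculum OD 0.5 diluted 1:100. Read after 20 h at 37 °C. Result given as fold reduction of antibiotic MIC.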

[3] = target: T1, Methicillin resistance mecR1 protein (Staphylococcus aureus); assay: Inhibition of MecR1 in methicillin-resistant Staphylococcus aureus HEMSA assessed as reduction in ciprofloxacin MIC at 0.0078 mM incubated for 20 hrs by serial dilution broth microplate method; in short: as §1
Staphylococcus aureus [4] = assay: Antimicrobial activity against Staphylococcus aureus ATCC 25923 incubated for 20 hrs by serial dilution broth microplate method; assay type: functional; details: ATCC 25923, 20 h
In short: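 Broth dilution per CLSI in Mueller-Hinton broth, serial two-fold dilutions; compounds alone against reference strain, inoculum from suspension at OD 0.5 diluted 1:100; read after 20 h at 37 °C. MIC taken as lowest concentration inhibiting growth.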

Staphylococcus aureus [5] = assay: Potentiation of oxacillin-induced antibacterial activity against Staphylococcus aureus ATCC 25923 assessed as reduction in oxacillin MIC at 0.0039 mM incubated for 20 hrs by serial dilution broth microplate method; assay type: functional
Staphylococcus aureus [6] = assay: Resistance index, ratio of MIC for methicillin-resistant Staphylococcus aureus HEMSA to MIC for Staphylococcus aureus ATCC 25923; assay type: functional
Staphylococcus aureus [7] = assay: Potentiation of […] antibacterial activity against Staphylococcus aureus ATCC 25923 assessed as reduction in cloxacillin MIC incubated for 20 hrs by serial dilution broth microplate method; assay type: functional, organism-based
Staphylococcus aureus [8] = assay: Antimicrobial activity against methicillin-resistant Staphylococcus aureus HEMSA incubated for 20 hrs by serial dilution broth microplate method; assay type: functional
In short: (§2)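 Broth microdilution MIC per CLSI in Mueller-Hinton broth against clinical isolate MRSA HEMSA 5. Bacterial suspension adjusted to OD 0.5, diluted 1:100 and added to serial two-fold dilutions of test agent. Ampicillin/sulbactam used at 2:1 ratio. Growth read after 20 h at 37 °C.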

[9] = target: T1, Methicillin resistance mecR1 protein (Staphylococcus aureus); assay: Inhibition of MecR1 in methicillin-resistant Staphylococcus aureus HEMSA assessed as reduction in neomycin MIC at 0.0078 mM incubated for 20 hrs by serial dilution broth microplate method; in short: as §1
[10] = target: T1, Methicillin resistance mecR1 protein (Staphylococcus aureus); assay: Inhibition of MecR1 in methicillin-resistant Staphylococcus aureus HEMSA assessed as reduction in cloxacillin MIC at 0.0078 mM incubated for 20 hrs by serial dilution broth microplate method; in short: as §1
[11] = target: T1, Methicillin resistance mecR1 protein (Staphylococcus aureus); assay: Inhibition of MecR1 in methicillin-resistant Staphylococcus aureus HEMSA assessed as reduction in oxacillin A MIC at 0.0078 mM incubated for 20 hrs by serial dilution broth microplate method; in short: as §1
Staphylococcus aureus [12] = assay: Potentiation of […] antibacterial activity against Staphylococcus aureus ATCC 25923 assessed as reduction in ampicillin and sulbactam MIC MIC incubated for 20 hrs by serial dilution broth microplate method; assay type: functional, organism-based
Staphylococcus aureus [13] = assay: Potentiation of ciprofloxacin -induced antibacterial activity against Staphylococcus aureus ATCC 25923 assessed as reduction in […] MIC incubated for 20 hrs by serial dilution broth microplate method; assay type: functional, organism-based
Staphylococcus aureus [14] = assay: Antimicrobial activity against methicillin-resistant Staphylococcus aureus HEMSA incubated for 20 hrs in presence of sulbactam by serial dilution broth microplate method; assay type: functional; in short: as §2
Staphylococcus aureus [15] = assay: Antimicrobial activity against Staphylococcus aureus ATCC 25923 incubated for 20 hrs in presence of sulbactam by serial dilution broth microplate method; assay type: functional; details: ATCC 25923, 20 h
[16] = target: T1, Methicillin resistance mecR1 protein (Staphylococcus aureus); assay: Inhibition of MecR1 in methicillin-resistant Staphylococcus aureus HEMSA assessed as reduction in oxacillin A MIC at 0.125 mM incubated for 20 hrs by serial dilution broth microplate method; in short: as §1
Staphylococcus aureus [17] = assay: Potentiation of oxacillin-induced antibacterial activity against Staphylococcus aureus ATCC 25923 assessed as reduction in oxacillin MIC at 0.125 mM incubated for 20 hrs by serial dilution broth microplate method; assay type: functional
[18] = target: T1, Methicillin resistance mecR1 protein (Staphylococcus aureus); assay: Inhibition of MecR1 in methicillin-resistant Staphylococcus aureus HEMSA assessed as reduction in ciprofloxacin MIC at 0.125 mM incubated for 20 hrs by serial dilution broth microplate method; in short: as §1
[19] = target: T1, Methicillin resistance mecR1 protein (Staphylococcus aureus); assay: Inhibition of MecR1 in methicillin-resistant Staphylococcus aureus HEMSA assessed as reduction in cloxacillin MIC at 0.125 mM incubated for 20 hrs by serial dilution broth microplate method; in short: as §1
[20] = target: T1, Methicillin resistance mecR1 protein (Staphylococcus aureus); assay: Inhibition of MecR1 in methicillin-resistant Staphylococcus aureus HEMSA assessed as reduction in neomycin MIC at 0.125 mM incubated for 20 hrs by serial dilution broth microplate method
[21] = target: T1, Methicillin resistance mecR1 protein (Staphylococcus aureus); assay: Inhibition of MecR1 in methicillin-resistant Staphylococcus aureus HEMSA assessed as reduction in ampicillin and sulbactam MIC at 0.125 mM incubated for 20 hrs by serial dilution broth microplate method; in short: as §1
[22] = Toxicity against HEK293 cells assessed as cell viability at 0.125 mM incubated for 48 hrs by EZ4U colorimetric assay; assay type: cell-based; details: human, read-out: Activity
In short: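 HEK-293 cells in DMEM with 10% FBS, penicillin/streptomycin, 37 °C, 5% CO2; seeded 1.5×10^4 cells/well, 24 h to 60% confluence; compound 0.01–250 µM for 48 h; EZ4U tetrazolium reagent 5 h, absorbance at 492 nm; doxorubicin positive control (0.005–100 µM); four repetitions.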

Compound	Activity (Staphylococcus aureus [1])	MIC (Staphylococcus aureus [4])	Ratio (Staphylococcus aureus [6])	Activity (Staphylococcus aureus [7])	MIC (Staphylococcus aureus [8])	Activity (Staphylococcus aureus [12])	Activity (Staphylococcus aureus [13])	other results
O=C1NC(N2CCNCC2)=N/C1=C\c1ccc2c(c1)Cc1ccccc1-2	inactive	15.6 µM (≈ 5.37 µg/mL)	2	inactive	31.3 µM (≈ 10.8 µg/mL)	inactive	inactive	inhibition [2]: inactive; inhibition [3]: inactive; fold change (FC) (Staphylococcus aureus [5]): 2; inhibition [9]: inactive; fold change (FC) [10]: 8; inhibition [11]: inactive
CC1(C)S[C@@H]2[C@H](NC(=O)[C@H](N)c3ccccc3)C(=O)N2[C@H]1C(=O)O [AMPICILLIN]			370					MIC (Staphylococcus aureus [14]): 200 µM; MIC (Staphylococcus aureus [15]): 0.54 µM
O=C1NC(N2CCNCC2)=N/C1=C\c1c2ccccc2cc2ccccc12	inactive	500 µM (≈ 178 µg/mL)	1	inactive	500 µM (≈ 178 µg/mL)	inactive	inactive	fold change (FC) [16]: 64; fold change (FC) (Staphylococcus aureus [17]): 2; inhibition [18]: inactive; fold change (FC) [19]: 8; inhibition [20]: inactive; inhibition [21]: inactive; viability at 48 h, 125 µM [22]: 91%

Source: ChEMBL document CHEMBL3616416, “Imidazolidine-4-one derivatives in the search for novel chemosensitizers of Staphylococcus aureus MRSA: synthesis, biological evaluation and molecular modeling studies” (Eur J Med Chem, 2015)
